Screening results as filed in PubChem.
Sampled rows, rich in hits. Any-hit rate of the full collection: about 11%.
M1 agonist – M1 muscarinic receptor agonism; CHO-M1 cells, Fluo-4 calcium fluorescence, agonist mode; hits give high values; B-score at 10 µM; 3% of 64,000 active; AID 626;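 active means fluorescence rise, raw or as B-score row- and column-corrected plate score, outside the 99.7% band of its plate's samples, either direction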
S1P1 ag pot – S1P1 (human) agonism or agonism potentiation; P21453; S1P1 CRE-bla cells, forskolin, beta-lactamase FRET, potentiator mode; S1P1 agonist co-added at EC20, 2 nM; 100% = saturating reference agonist, 0% = basal; activation, % at 9.5 µM; 0.57% of 56,000 active; AID 449;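 active means activation above a cutoff set at the mean activation of all tested compounds plus 3 SD, cut at about 54% in these data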;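 further: forskolin at 4 µM as EC80 and the EC20 agonist is SEW2871; 100% = SEW2871 at its EC100 plus forskolin at EC80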
S1P3 ag – agonists of human S1P3 receptor | Q99500 | S1P3 NFAT-BLA reporter cells, agonism, FRET ratio; relative to 1 µM S1P, basal subtracted | activation, % at 4.5 µM | 0.1% of 60,000 active | AID 373;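 active means activation above the screen-wide mean plus 3 SD, cut at about 4.5% in these data, passing the limit was not always enough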
Target sequence (Q99500 whole entry, looked up): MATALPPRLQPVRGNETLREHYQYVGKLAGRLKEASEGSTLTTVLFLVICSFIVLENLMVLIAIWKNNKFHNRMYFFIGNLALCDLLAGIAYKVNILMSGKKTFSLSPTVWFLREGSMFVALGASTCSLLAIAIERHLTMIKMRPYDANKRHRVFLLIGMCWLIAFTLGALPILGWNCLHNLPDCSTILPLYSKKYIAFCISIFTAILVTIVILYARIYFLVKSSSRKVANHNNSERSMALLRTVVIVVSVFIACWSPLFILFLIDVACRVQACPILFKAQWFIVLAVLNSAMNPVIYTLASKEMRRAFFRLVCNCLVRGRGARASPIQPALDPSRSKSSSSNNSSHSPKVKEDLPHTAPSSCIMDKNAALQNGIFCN
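Measure – % activation relative to 1 µM S1P (100%), per plate · System – stable CHO line with human S1P3, Gα16, NFAT-BLA reporter · Timing – cells plated overnight, compound 4 h 37 °C, substrate 2 h RT · Technique – fluorescent BLA substrate, ex 405 nm, em 460/535 nm ratio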
M1 antag – M1 muscarinic receptor (rat) antagonism; AID 628; 3.4% of 64,000 active; P08482; CHO-M1 cells, Fluo-4 calcium, ACh EC80 antagonist mode; hits give low values; B-score at 10 µM;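 active means calcium fluorescence response, raw or row-and-column corrected B-score, differing from the plate sample mean either way at a set confidence level, mostly lower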
D1 mod – allosterically modulates the human D1 dopamine receptor; P21728; HEK293 D1, CRE-luciferase, dopamine EC30 potentiation; actives deviate in either direction; B-score at 10 µM; 5.9% of 58,000 active;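 active means luminescence count or its row- and column-corrected plate score outside the 99.7% band of the plate's sample wells, on either side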
D1 mod confirm – confirmation of human D1 dopamine receptor allosteric modulators. HEK293 D1 CRE-luciferase, dopamine EC30 potentiation; hits give high values. 88% of 2,200 active. luminescence at 10 µM. shares compounds with D1 mod;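 active means luminescence in either of two replicates above the same-plate mean plus 3 SD of the low-dose dopamine control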
D1 no dopamine – secondary test of D1 modulators: activity without dopamine. shares compounds with D1 mod. HEK293 D1 CRE-luciferase, luminescence, no dopamine; hits give high values. luminescence at 10 µM. 0.8% of 1,900 active. AID 646; in the data active means luminescence above about 3900
Isoprot counter – counter-screen for D1 modulators: isoproterenol response in HEK293 cells | shares compounds with D1 mod | HEK293 D1 CRE-luciferase, isoproterenol EC30 counter-screen; hits give high values | luminescence at 10 µM | 63% of 2,200 active | AID 647;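 active means luminescence in either replicate above plate mean of wells with a partly effective reference agonist dose plus 3 SD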;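 further: isoproterenol raises cAMP through native beta-adrenoceptor Gs so signal bypasses D1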
* hit, by the source's call; / = no result shown.

SMILES | M1 agonist | S1P1 ag pot | S1P3 ag | M1 antag | D1 mod | D1 mod confirm | D1 no dopamine | Isoprot counter
CCOC(=O)c1c(NC(=O)CSc2nnnn2C)sc(C)c1-c1ccc(C)cc1 | 0.15 | -63 | 0 | 0.012 | -0.77 | / | / | /
COc1cccc(-c2nnc3sc(C4CCCCC4)nn23)c1 | -0.51 | 80* | -1 | 1 | 5.5* | 12024* | 1460 | 3564*
COc1cc2c(cc1OC)C1=C(C#N)CC/C(=N\S(=O)(=O)c3ccccc3)N1CC2 | 1.6 | -34 | 2 | -0.019 | 8.7* | 18960* | / | 16484*
CCSc1cnc(-c2ccccc2)n1CC | 0.98 | / | / | 0.16 | 4.5* | 8832* | 1620 | 3012
Cc1ccc(C(=O)CSc2ncn[nH]2)cc1 | 0.24 | 12 | 0 | 1.1 | 0.23 | / | / | /
COCCn1c(SCC(=O)c2ccc(F)cc2)nnc1C(C)C | 0.091 | -7 | 0 | 0.041 | 0.065 | / | / | /
C=C(C)Cn1c(COc2ccccc2)nnc1SCC(=O)O | 0.97 | / | -1 | -0.36 | 0.66 | / | / | /
Cc1cc(C)c(C#N)c(SCc2ccc(C#N)cc2)n1 | 1.3 | -2 | -1 | -1 | 7.4* | 7996* | 1632 | 2780
CCCCc1n[nH]c2c1/C(=N/O)CC(c1ccccc1)C2 (centres undefined) | -0.47 | / | / | 0.5 | -0.46 | / | / | /
O=C(c1ccc2c(c1)OCO2)N1CCc2ccccc2C1 | 0.13 | -15 | 1 | 0.4 | 22* | 18384* | 1548 | 4216*
COc1ccc(S(=O)(=O)N2CCc3ccccc32)cc1C(=O)OCc1nnc(-c2ccccc2)o1 | -0.22 | -3 | 0 | 1.7 | 3.2* | 7576* | 1476 | 3328*
COc1ccc(C(=O)N2CCN(c3nc4cc(C)ccc4cc3C#N)CC2)c(OC)c1 | 0.11 | 25 | -1 | 0.12 | 0.18 | / | / | /
C/C(=C\c1ccccc1)CN1CCN(c2ccccc2)CC1 | 0.0019 | / | / | 0.18 | -0.68 | / | / | /
CCOC(=O)c1cnn(-c2cccc(Cl)c2)c1N | -0.52 | -22 | 0 | -0.63 | 4.6* | 12468* | 1660 | 3736
CC(=O)NC1CC2CCCC(C1)N2S(=O)(=O)c1ccccc1 (centres undefined) | / | / | / | / | 5.5* | 5928 | 1484 | 4360
COc1ccc(-c2ccc(OC)cc2C(=O)O)cc1 | -0.58 | -7 | -1 | 0.62 | -0.93 | / | / | /
COc1ccc(CCN2C(=O)CC(C(N)=O)SC2=Nc2ccccc2)cc1OC (centres undefined) | 0.85 | -15 | 0 | 0.66 | -0.13 | / | / | /
C=CCNC(=O)C1CC(c2cccc(OC)c2)=NO1 (centres undefined) | 0.013 | -1 | 1 | -0.31 | 4.4* | 7068* | 1696 | 2508
Cc1ccc(S(=O)(=O)N2CCCC2C(=O)O)cc1 (centres undefined) | 0.13 | 16 | 0 | 0.39 | -0.79 | / | / | /
Cc1cc2c(c(N)n1)c(=O)oc1ccccc12 | -0.33 | -23 | -1 | -0.33 | 22* | 19088* | / | 5100*
Cc1cccc(-c2c3c(=O)n(C)c(=O)n(C)c3cn2C(C)C)c1 | 2.8* | 14 | 0 | 0.38 | 14* | 15796* | 1340 | 3908*
O=C(CC(=O)Nc1ccccn1)Nc1ccccn1 | 0.053 | -7 | -1 | 0.075 | 0.1 | / | / | /
Clc1c(CSc2nc3ccccc3o2)nc2sccn12 | -0.47 | / | / | 0.47 | -1 | / | / | /
COc1cccc(CNC(=O)Cn2cc3c(n2)CCCC3)c1 | -0.39 | -12 | 0 | 0.17 | -0.51 | / | / | /
COc1cccc(Nc2nc(N)nc(C(F)(F)F)n2)c1 | -0.015 | -8 | 0 | 0.009 | 11* | 14320* | 1712 | 4140*
SMILES | M1 agonist | S1P1 ag pot | S1P3 ag | M1 antag | D1 mod | D1 mod confirm | D1 no dopamine | Isoprot counter
N#CC1=C(N)OC2=C(C(=O)CCC2)C1CCc1ccccc1 (centres undefined) | -0.049 | 0 | -4 | -0.39 | 6.4* | 7756* | / | 2404
N#Cc1nc(-c2cccs2)oc1NCC1CCCO1 (centres undefined) | -0.51 | -3 | 0 | 1.5 | 13* | 18624* | / | 2376
COc1cccc(-n2nnnc2SCC(=O)c2cc(OC)ccc2OC)c1 | / | 2 | -2 | / | 4.2* | 4344 | 1632 | 3224
CCOC(=O)c1oc2ccccc2c1NC(=O)C1CCCCC1 | 0.35 | -19 | 0 | 0.00096 | 9.5* | 15764* | / | 3664*
COC(=O)C(C)Sc1nc2c(c(=O)[nH]c(=O)n2C)n1CCC(C)C (centres undefined) | -0.17 | 4 | -1 | 0.3 | 9.9* | 21460* | 1708 | 5984*
CC(C)=CC(=O)Nc1ccc(Br)cc1 | -0.1 | 25 | 0 | -0.67 | -1.9 | / | / | /
CS(=O)(=O)N(CC(=O)N1CCCCC1)c1sc2c(c1C#N)CCCC2 | -0.24 | -15 | -1 | 0.56 | 1 | / | / | /
CCCOc1cccc(C2/C(=C(/O)c3ccncc3)C(=O)C(=O)N2CCCN(C)C)c1 (centres undefined) | 0.024 | -2 | 1 | 1.7 | -0.0053 | / | / | /
CC(NC(=O)Nc1ccc(F)cc1F)c1ccncc1 (centres undefined) | -1.3 | 14 | -2 | 0.93 | 0.021 | / | / | /
O=C(O)CCc1ccc(-c2ccc(Cl)cc2)n1Cc1ccco1 | -0.38 | -23 | 0 | 0.076 | -0.025 | / | / | /
Cc1oc(-c2ccc(Cl)cc2)nc1CN1CCC(C(=O)NCCCN2CCOCC2)CC1 | 1.8 | 4 | 0 | -0.035 | 3.6* | 6764 | 1668 | 2408
CCOc1ccccc1NC(=O)c1ccccc1-c1nc(-c2ccccc2OC)no1 | 5.2 | 12 | -1 | -0.46 | -2.5 | / | / | /
COc1ccc(Cc2nnc(-c3cccc(C)c3)o2)cc1OC | -1.9 | -6 | 0 | 0.16 | 4.3* | 13948* | 1620 | 4072*
Clc1ccc(Oc2nc(Oc3ccc(Cl)cc3)nc(N3CCOCC3)n2)cc1 | / | 2 | 0 | / | / | / | / | /
COCCn1c(C)c(C(=O)O)sc1=S | 0.47 | 2 | 0 | 0.44 | 0.28 | / | / | /
c1ccc2c(c1)[nH]c1c(N3CCN(C4CCCCC4)CC3)ncnc12 | -0.43 | 11 | -4 | -2.2 | / | / | / | /
COc1ccccc1CNC(=O)C1CCCN1S(=O)(=O)c1cccc2cccnc12 (centres undefined) | -0.15 | -3 | -1 | 1 | 0.59 | / | / | /
COc1ncnc2sc(-c3ccccc3)cc12 | -0.0058 | -2 | 0 | -0.0016 | 2.8* | 10684* | 1684 | 3504*
